Assay results taken from ChEMBL document CHEMBL5136958, “The development of HEC-866 and its analogues for the treatment of idiopathic pulmonary fibrosis” (RSC Med Chem, 2021).
Calls of active or inactive are those of the source. No cut-off for these calls is given here.

Assays:
HFL1 [1] = assay: Antiproliferative activity against human HFL1 cells assessed as reduction in cell proliferation measured after 24 hrs by CCK-8 assay; type: functional, cell-based; details: HFL1, 24 h
Procedure, shortened: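 Human fetal lung fibroblasts (HFL-1); growth inhibition quantified with CCK-8; IC50 averaged from 3 experiments, each in duplicate.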

[2] = AUClast in Sprague-Dawley rat model of bleomycin-induced pulmonary fibrosis at 2 mg/kg, iv by LC-MS/MS analysis; type: ADME, organism-based; parameters: time 0 - last, dose 2 mg/kg, route iv; details: in vivo
Procedure, shortened: (§1)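 Male Sprague-Dawley rats with induced pulmonary fibrosis; single i.v. (2.0 mg kg⁻¹) or p.o. (5.0 mg kg⁻¹) administration. Plasma samples stored at −70 °C; the supernatant was analysed by LC-MS/MS for PK parameters.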

[3] = Clearance in Sprague-Dawley rat model of bleomycin-induced pulmonary fibrosis at 2 mg/kg, iv by LC-MS/MS analysis; type: ADME, organism-based; details: in vivo; procedure, shortened: as §1
[4] = AUClast in Sprague-Dawley rat model of bleomycin-induced pulmonary fibrosis at 5 mg/kg, po by LC-MS/MS analysis; type: ADME, organism-based; parameters: time 0 - last, dose 5 mg/kg, route po; details: in vivo; procedure, shortened: as §1
[5] = AUC(infinity) in Sprague-Dawley rat model of bleomycin-induced pulmonary fibrosis at 5 mg/kg, po by LC-MS/MS analysis; type: ADME, organism-based; parameters: time infinity, dose 5 mg/kg, route po; details: in vivo; procedure, shortened: as §1
HFL1 [6] = assay: Antifibrotic activity in TGF-beta1-induced HFL1 cell injury assessed as alpha-SMA expression at 5 uM measured after 48 hrs by Western blot analysis (reference value: 100%); type: functional, Homo sapiens
Procedure, shortened: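 HFL-1 cells stimulated with TGF-β1; α-SMA protein detected by Western blot with anti-α-SMA antibody, normalised to tubulin; mean of n = 3.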

HFL1 [7] = assay: Antifibrotic activity in TGF-beta1-induced HFL1 cell injury assessed as down regulation of collagen 1 mRNA expression at 0.625 to 10 uM measured after 24 hrs by RT-PCR analysis; type: functional, cell-based; details: Homo sapiens, dose 0.625-10 µM
Procedure, shortened: (§2)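 TGF-β1-induced HFL-1 cells treated 24 h (test range 0.625–10 μM; comparator 3 mM); collagen 1 and collagen 3 mRNA measured by RT-PCR; mean of n = 3.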

HFL1 [8] = assay: Antifibrotic activity in TGF-beta1-induced HFL1 cell injury assessed as down regulation of collagen 3 mRNA expression at 0.625 to 10 uM measured after 24 hrs by RT-PCR analysis; type: functional, cell-based; details: Homo sapiens, dose 0.625-10 µM; procedure, shortened: as §2
[9] = Clearance in dog at 1 mg/kg, iv by LC-MS/MS analysis; type: ADME, organism-based, Canis lupus familiaris; details: in vivo
[10] = Tmax in Sprague-Dawley rat model of bleomycin-induced pulmonary fibrosis at 5 mg/kg, po by LC-MS/MS analysis; type: ADME, organism-based; details: in vivo
Procedure, shortened: (§3)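 Male Sprague-Dawley rats with induced pulmonary fibrosis were dosed 2.0 mg kg⁻¹ i.v. or 5.0 mg kg⁻¹ p.o. Plasma was stored at -70 °C, and the supernatant was analysed by LC-MS/MS.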

[11] = Cmax in Sprague-Dawley rat model of bleomycin-induced pulmonary fibrosis at 5 mg/kg, po by LC-MS/MS analysis; type: ADME, organism-based; parameters: dose 5 mg/kg, route po; details: in vivo; procedure, shortened: as §1
[12] = Volume of distribution at steady state in Sprague-Dawley rat model of bleomycin-induced pulmonary fibrosis at 2 mg/kg, iv by LC-MS/MS analysis; type: ADME, organism-based; details: in vivo, read-out: Vdss; procedure, shortened: as §3
[13] = Half life in dog at 1 mg/kg, iv by LC-MS/MS analysis; type: ADME, organism-based, Canis lupus familiaris; details: in vivo
[14] = Cmax in dog at 5 mg/kg, po by LC-MS/MS analysis; type: ADME, organism-based, Canis lupus familiaris; parameters: dose 5 mg/kg, route po; details: in vivo
[15] = Half life in dog at 5 mg/kg, po by LC-MS/MS analysis; type: ADME, organism-based, Canis lupus familiaris; details: in vivo
[16] = Clearance in cynomolgus monkey at 1 mg/kg, iv by LC-MS/MS analysis; type: ADME, organism-based, Macaca fascicularis; details: in vivo
[17] = Volume of distribution at steady state in cynomolgus monkey at 1 mg/kg, iv by LC-MS/MS analysis; type: ADME, organism-based, Macaca fascicularis; details: in vivo, read-out: Vdss
[18] = Half life in cynomolgus monkey at 1 mg/kg, iv by LC-MS/MS analysis; type: ADME, organism-based, Macaca fascicularis; details: in vivo
[19] = AUClast in cynomolgus monkey at 5 mg/kg, po by LC-MS/MS analysis; type: ADME, organism-based, Macaca fascicularis; parameters: time 0 - last, dose 5 mg/kg, route po; details: in vivo
[20] = Half life in cynomolgus monkey at 5 mg/kg, po by LC-MS/MS analysis; type: ADME, organism-based, Macaca fascicularis; details: in vivo
[21] = Oral bioavailability in cynomolgus monkey at 5 mg/kg by LC-MS/MS analysis; type: ADME, organism-based, Macaca fascicularis; details: in vivo
Rattus norvegicus [22] = assay: Antifibrotic activity against bleomycin-induced pulmonary fibrosis in Sprague-Dawley rat assessed as reduction in lung hydroxyproline content at 6 mg/kg, po administered daily for 1 to 14 days starting from post bleomycin stimulation; type: functional, organism-based; details: time 1-14 day
Rattus norvegicus [23] = assay: Antifibrotic activity against bleomycin-induced pulmonary fibrosis in po dosed Sprague-Dawley rat assessed as reduction in histopathological changes administered daily for 1 to 14 days starting from post bleomycin stimulation by H and E staining based assay; type: functional, organism-based; details: dose 2-6 mg/kg, time 1-14 day, DDE = dose-dependent effect
Procedure, shortened: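 Bleomycin-induced lung fibrosis in SD rats; oral dosing daily from day 1 for 14 days; saline for sham and bleomycin groups; comparator 100 mg kg⁻¹ d, test doses 2 and 6 mg kg⁻¹ d; lung pathology assessed by HE histology.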

[24] = Half life in human liver microsomes by LC-MS/MS analysis; type: ADME, Microsome
Procedure, shortened: (§4)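 Liver microsomes (human, monkey, dog, rat, mouse) incubated with test compound at 37 °C with NADPH cofactor; samples at 0, 5, 15, 30, 60 min for half-life and in vitro CLint.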

[25] = Half life in dog liver microsomes by LC-MS/MS analysis; type: ADME, Canis lupus familiaris, Microsome; procedure, shortened: as §4
[26] = Half life in mouse liver microsomes by LC-MS/MS analysis; type: ADME, Microsome; procedure, shortened: as §4
[27] = Intrinsic clearance in human liver microsomes by LC-MS/MS analysis; type: ADME, Microsome; details: read-out: CLH; procedure, shortened: as §4
[28] = Intrinsic clearance in monkey liver microsomes by LC-MS/MS analysis; type: ADME, Macaca mulatta, Microsome; details: rhesus monkey, read-out: CLH
Procedure, shortened: (§5)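 Liver microsomes were incubated with the compound at 37 °C with NADPH as cofactor and sampled at 0, 5, 15, 30 and 60 min. Half-life (min) and in vitro CLint (mL min⁻¹ kg) were derived from these samples.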

[29] = Intrinsic clearance in dog liver microsomes by LC-MS/MS analysis; type: ADME, Canis lupus familiaris, Microsome; details: read-out: CLH; procedure, shortened: as §4
[30] = Intrinsic clearance in mouse liver microsomes by LC-MS/MS analysis; type: ADME, Microsome; details: read-out: CLH; procedure, shortened: as §5
Cytochrome P450 2D6 = Cytochrome P450 2D6 (Homo sapiens, UniProt P10635); assay: Inhibition of CYP2D6 in human liver microsomes by LC-MS/MS analysis; type: ADME, Microsome
Procedure, shortened: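 Human microsomes incubated with CYP-specific substrates (1A2, 2C9, 2C19, 2D6, 3A4) and test compound at 0.0–10 μM; IC50 determined.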

[31] = target: Voltage-gated inwardly rectifying potassium channel KCNH2 (Homo sapiens, UniProt Q12809); assay: Inhibition of human ERG stably expressed in CHO cells by automated Qpatch clamp method; type: toxicity, cell-based
Procedure, shortened: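 CHO cell line stably transfected with hERG cDNA expressing hERG channels; channel inhibition measured, IC50 reported.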

[32] = Mutagenecity in Salmonella typhimurium TA100 at 7.8 to 1000 ug measured after 2 to 3 days by mini-Ames test; type: toxicity, Salmonella enterica subsp. enterica serovar Typhimurium; details: dose lower 7.8 µg, time lower 2 day, dose upper 1000 µg, time upper 3 day
Procedure, shortened: (§6)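 Bacterial reverse mutation assay scoring reverse gene mutations at the histidine locus in Salmonella typhimurium strains TA98 and TA100.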

[33] = Mutagenecity in Salmonella typhimurium TA98 at 7.8 to 1000 ug measured after 2 to 3 days by mini-Ames test; type: toxicity, Salmonella enterica subsp. enterica serovar Typhimurium; details: dose lower 7.8 µg, time lower 2 day, dose upper 1000 µg, time upper 3 day; procedure, shortened: as §6
[34] = Toxicity in po dosed Sprague-Dawley rat administered once daily for 28 days; type: organism-based; details: in vivo, time 28 day

Sequence of Cytochrome P450 2D6 (P10635 whole entry): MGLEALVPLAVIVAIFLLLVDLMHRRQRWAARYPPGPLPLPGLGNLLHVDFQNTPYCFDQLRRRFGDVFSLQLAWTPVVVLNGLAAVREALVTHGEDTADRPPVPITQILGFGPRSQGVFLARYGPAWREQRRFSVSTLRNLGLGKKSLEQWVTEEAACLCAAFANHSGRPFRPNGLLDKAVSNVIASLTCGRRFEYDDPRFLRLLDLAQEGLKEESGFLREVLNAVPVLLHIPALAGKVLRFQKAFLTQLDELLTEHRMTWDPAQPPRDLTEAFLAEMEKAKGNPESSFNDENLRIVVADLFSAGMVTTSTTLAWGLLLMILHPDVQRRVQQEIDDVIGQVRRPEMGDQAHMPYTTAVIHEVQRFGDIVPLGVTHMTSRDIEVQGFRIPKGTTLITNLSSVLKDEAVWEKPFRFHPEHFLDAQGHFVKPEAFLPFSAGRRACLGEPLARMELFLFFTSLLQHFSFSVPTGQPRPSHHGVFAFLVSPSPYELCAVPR
Sequence of Voltage-gated inwardly rectifying potassium channel KCNH2 (Q12809 whole entry): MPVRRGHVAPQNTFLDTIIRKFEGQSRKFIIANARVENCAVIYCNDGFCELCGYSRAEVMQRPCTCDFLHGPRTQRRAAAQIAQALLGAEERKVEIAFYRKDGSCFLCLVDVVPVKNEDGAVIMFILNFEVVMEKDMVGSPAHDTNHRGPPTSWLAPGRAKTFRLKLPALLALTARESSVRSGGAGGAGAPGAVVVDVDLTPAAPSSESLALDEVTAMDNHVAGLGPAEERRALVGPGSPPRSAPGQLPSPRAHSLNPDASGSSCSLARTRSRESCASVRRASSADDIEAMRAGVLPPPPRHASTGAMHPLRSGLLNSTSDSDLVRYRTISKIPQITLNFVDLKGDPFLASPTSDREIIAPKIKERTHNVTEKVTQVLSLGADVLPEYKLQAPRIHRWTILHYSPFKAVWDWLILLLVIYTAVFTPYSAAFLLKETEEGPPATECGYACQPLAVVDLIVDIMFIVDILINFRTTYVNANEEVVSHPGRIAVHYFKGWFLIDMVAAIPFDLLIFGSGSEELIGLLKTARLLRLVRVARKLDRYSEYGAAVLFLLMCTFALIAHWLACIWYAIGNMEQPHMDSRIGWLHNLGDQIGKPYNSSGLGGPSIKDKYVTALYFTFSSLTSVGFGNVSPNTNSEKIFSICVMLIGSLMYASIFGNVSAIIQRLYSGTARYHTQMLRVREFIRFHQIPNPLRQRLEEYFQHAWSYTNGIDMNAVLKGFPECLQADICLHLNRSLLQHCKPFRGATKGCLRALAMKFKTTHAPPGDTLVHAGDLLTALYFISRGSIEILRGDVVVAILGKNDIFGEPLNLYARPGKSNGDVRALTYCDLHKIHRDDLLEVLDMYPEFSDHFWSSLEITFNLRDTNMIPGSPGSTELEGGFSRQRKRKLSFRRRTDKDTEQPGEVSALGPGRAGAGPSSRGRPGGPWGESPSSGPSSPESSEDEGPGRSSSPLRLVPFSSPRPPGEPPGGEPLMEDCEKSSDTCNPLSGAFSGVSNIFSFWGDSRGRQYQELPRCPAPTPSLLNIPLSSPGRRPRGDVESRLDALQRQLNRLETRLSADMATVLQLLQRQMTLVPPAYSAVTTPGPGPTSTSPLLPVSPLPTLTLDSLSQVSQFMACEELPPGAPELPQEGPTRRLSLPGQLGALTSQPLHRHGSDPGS

`Cc1cc(=O)n(-c2ccc(N3CCC(Cc4ccc(Cl)c(F)c4)CC3)c(Cl)c2)c(C)n1` gave an IC50 (HFL1 [1]) of 60 µM, an AUC(0-t) [2] of 4280 ng·h/mL and a clearance [3] of 4.33 mL/min/kg. For the same compound, the AUC(0-t) [4] was 11200 ng·h/mL, the AUC(0-inf) [5] was 17100 ng·h/mL and the Activity (HFL1 [6]) was 72.56%. The Activity (HFL1 [7]) was “Active”, the Activity (HFL1 [8]) was “Active” and the clearance [9] was 1.67 mL/min/kg. The Tmax [10] was 1.7 h, the Cmax [11] was 1120 ng/mL and the Vd [12] was 8.2 L/kg. The half-life [13] was 11 h, the Cmax [14] was 628 ng/mL and the half-life [15] was 27 h. The clearance [16] was 3.33 mL/min/kg, the Vd [17] was 3.9 L/kg and the half-life [18] was 16 h. For the same compound, the AUC(0-t) [19] was 12900 ng·h/mL, the half-life [20] was 14 h and the bioavailability [21] was 72%. For the same compound, the Activity (Rattus norvegicus [22]) was “Active”, the Activity (Rattus norvegicus [23]) was “Dde” and the half-life [24] was 1.73 h. It also gave a half-life [25] of 4.93 h, a half-life [26] of 1.18 h and a CLint scaled [27] of 16.7 mL/min/kg. The CLint scaled [28] was 48.6 mL/min/kg, the CLint scaled [29] was 11.7 mL/min/kg and the CLint scaled [30] was 77 mL/min/kg. For the same compound, the IC50 (Cytochrome P450 2D6) was greater than 10 µM, the IC50 [31] was greater than 30 µM and the Activity [32] was “Non-Toxic”. For the same compound, the Activity [33] was “Non-Toxic” and the MTD at 672 h [34] was greater than 500 mg/kg.
